Experimental findings from ChEMBL document CHEMBL4196195, “( R)- N-(1-Methyl-2-hydroxyethyl)-13-( S)-methyl-arachidonamide (AMG315): A Novel Chiral Potent Endocannabinoid Ligand with Stability to Metabolizing Enzymes” (J Med Chem, 2018) are described below.

What is called Ki is a measure of affinity in units of concentration, obtained from inhibition or displacement. In general, Emax refers to the greatest response seen or fitted, relative to the assay's reference. As usually defined, the EC50 is the concentration needed to bring the measured effect to its halfway point.

Active and inactive are the calls of the source.

The subject of data set [1] is Mus musculus. Nature of the data set: Antiallodynic activity in CD1 mouse model of CFA-induced inflammatory pain assessed as increase in CFA-reduced mechanical paw withdrawal threshold at 20 mg/kg, ip measured at 30 mins post injection. Format: functional, organism-based. In a few lines:
(§1)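 Adult male mice (39 ± 10 g), wild-type CD1 or CB1 KO on CD1 background, single housed. CFA:saline 1:1 (20 μL) injected intraplantar into right hind paw; 48 h allowed before dosing. Drug given ip in 5 mL/kg, vehicle group included. Electronic von Frey (90 g probe) after ≥30 min habituation, read in duplicate per paw, at baseline, 48 h post-CFA and 10, 30, 60, 120 min post-dose. Two-way mixed ANOVA with Bonferroni post hoc tests.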

Data set [2] has as its target T1, FAAH (fatty-acid amide hydrolase 1) (Rattus norvegicus, UniProt P97612).
T1 sequence (P97612 whole entry): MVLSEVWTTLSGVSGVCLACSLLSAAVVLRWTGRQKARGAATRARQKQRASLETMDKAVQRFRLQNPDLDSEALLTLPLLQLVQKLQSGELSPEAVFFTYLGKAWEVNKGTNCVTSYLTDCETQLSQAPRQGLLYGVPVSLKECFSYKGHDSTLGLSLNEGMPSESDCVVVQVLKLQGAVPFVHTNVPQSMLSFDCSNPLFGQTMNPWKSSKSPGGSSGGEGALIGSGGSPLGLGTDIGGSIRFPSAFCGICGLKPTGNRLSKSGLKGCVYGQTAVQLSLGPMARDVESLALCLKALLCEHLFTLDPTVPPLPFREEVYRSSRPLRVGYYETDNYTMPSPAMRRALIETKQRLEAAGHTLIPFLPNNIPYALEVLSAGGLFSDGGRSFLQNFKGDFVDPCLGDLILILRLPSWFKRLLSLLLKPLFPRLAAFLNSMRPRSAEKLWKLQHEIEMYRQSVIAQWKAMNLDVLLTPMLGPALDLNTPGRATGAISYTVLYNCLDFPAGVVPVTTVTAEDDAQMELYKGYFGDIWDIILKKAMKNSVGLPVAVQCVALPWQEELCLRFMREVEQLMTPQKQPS
Nature of the data set: Stability assessed as half life for rat FAAH-mediated compound hydrolysis by LC-MS/MS analysis. It is filed as ADME. The following applies: rat FAAH (fatty-acid amide hydrolase 1). In a few lines: (§2)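 Expressed, partially purified rat or human FAAH incubated with compound, or AEA as reference substrate, for 30 min. Aliquots at time points quenched in acetonitrile to precipitate protein. Remaining compound measured by LC-MS/MS on a cyano column with 10 mM ammonium acetate pH 7.3/methanol at 0.5 mL/min.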

For data set [3], the target named is Cannabinoid receptor 2 (Mus musculus, UniProt P47936). The data set can be described thus: Displacement of [3H]CP-55,940 from mouse CB2 receptor expressed in HEK293 cell membranes in absence of FAAH inhibitor PMSF by radioligand binding assay. In a few lines:
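Membranes from HEK293 cells expressing human or mouse CB2 (preparations lacking FAAH activity), competing against [3H]CP-55,940. IC50 by nonlinear regression, converted to Ki. Three independent experiments run in triplicate; Ki is the mean of the three.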

The subject of data set [4] is Mus musculus. The data set can be described thus: Antiallodynic activity in CD1 mouse model of CFA-induced inflammatory pain assessed as increase in CFA-reduced mechanical paw withdrawal threshold at 20 mg/kg, ip measured at 10 mins post injection. It is filed as functional, organism-based. The gist of the method:
as §1

The target of data set [5] is Cannabinoid receptor 1 (Rattus norvegicus) (UniProt P20272). The data set can be described thus: Agonist activity at rat CB1 receptor expressed in HEK293 cells assessed as inhibition of forskolin-induced cAMP accumulation incubated for 30 mins relative to 500 nM CP-55,940. Format: functional, cell-based. On the technique in general: Cyclic AMP is a second messenger, typically raised through Gs and lowered through Gi signalling.
Cannabinoid receptor 1 (Rattus norvegicus), sequence (P20272 whole entry): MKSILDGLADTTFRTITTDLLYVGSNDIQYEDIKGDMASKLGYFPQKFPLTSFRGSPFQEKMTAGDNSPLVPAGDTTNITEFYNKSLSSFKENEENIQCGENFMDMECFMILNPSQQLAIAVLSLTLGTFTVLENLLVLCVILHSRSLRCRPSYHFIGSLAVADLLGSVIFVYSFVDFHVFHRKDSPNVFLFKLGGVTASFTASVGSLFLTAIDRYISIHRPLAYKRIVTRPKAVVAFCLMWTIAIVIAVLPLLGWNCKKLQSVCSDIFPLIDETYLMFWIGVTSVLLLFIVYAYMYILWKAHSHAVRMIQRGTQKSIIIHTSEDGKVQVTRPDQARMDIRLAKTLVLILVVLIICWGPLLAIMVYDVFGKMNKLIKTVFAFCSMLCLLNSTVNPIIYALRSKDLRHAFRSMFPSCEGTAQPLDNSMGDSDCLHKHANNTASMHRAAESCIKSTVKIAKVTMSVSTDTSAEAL

Data set [6] deals with T2, FAAH (fatty-acid amide hydrolase 1) (Homo sapiens, UniProt O00519).
T2 sequence (O00519 whole entry): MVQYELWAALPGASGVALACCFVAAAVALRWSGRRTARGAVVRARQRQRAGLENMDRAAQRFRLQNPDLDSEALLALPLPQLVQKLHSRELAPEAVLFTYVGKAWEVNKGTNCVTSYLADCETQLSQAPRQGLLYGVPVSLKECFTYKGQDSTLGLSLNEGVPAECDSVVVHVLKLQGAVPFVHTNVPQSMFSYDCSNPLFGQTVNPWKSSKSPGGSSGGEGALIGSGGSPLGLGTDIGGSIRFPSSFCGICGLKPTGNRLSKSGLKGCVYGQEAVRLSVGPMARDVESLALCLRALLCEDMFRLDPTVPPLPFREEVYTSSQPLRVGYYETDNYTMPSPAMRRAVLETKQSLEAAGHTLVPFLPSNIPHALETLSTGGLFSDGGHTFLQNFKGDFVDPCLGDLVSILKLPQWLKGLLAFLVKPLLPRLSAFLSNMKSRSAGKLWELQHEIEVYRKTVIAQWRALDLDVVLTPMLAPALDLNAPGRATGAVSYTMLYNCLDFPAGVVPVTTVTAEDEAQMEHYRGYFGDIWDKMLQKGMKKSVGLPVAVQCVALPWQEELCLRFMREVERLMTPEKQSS
Nature of the data set: Stability assessed as half life for human FAAH-mediated compound hydrolysis by LC-MS/MS analysis. Format: ADME. The following applies: human FAAH (fatty-acid amide hydrolase 1). The gist of the method:
as §2

The target of data set [7] is T2, FAAH (fatty-acid amide hydrolase 1). The data set can be described thus: Stability assessed as human FAAH-mediated compound hydrolysis by LC-MS/MS analysis. Format: ADME. To be noted: human FAAH (fatty-acid amide hydrolase 1), read-out: Stability. The gist of the method:
as §2

For data set [8], the target named is T3, Prostaglandin G/H synthase 2 (Mus musculus, UniProt Q05769).
T3 sequence (Q05769 whole entry): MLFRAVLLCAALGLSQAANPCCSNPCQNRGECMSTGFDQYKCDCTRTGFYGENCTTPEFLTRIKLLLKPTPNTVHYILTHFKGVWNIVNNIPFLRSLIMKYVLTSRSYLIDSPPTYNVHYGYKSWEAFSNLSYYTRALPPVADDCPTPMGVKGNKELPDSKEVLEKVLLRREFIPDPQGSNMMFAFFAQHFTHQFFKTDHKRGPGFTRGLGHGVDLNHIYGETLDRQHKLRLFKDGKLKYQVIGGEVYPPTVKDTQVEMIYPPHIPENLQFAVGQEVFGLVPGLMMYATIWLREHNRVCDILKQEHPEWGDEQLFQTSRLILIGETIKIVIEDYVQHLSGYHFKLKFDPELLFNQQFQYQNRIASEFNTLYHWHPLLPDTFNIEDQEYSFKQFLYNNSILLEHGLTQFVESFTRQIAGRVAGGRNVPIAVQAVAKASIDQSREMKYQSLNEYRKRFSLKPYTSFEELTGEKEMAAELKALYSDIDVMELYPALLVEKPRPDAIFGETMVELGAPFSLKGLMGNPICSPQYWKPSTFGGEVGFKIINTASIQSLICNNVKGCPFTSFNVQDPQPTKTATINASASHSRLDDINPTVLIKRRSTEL
The data set can be described thus: Stability assessed as mouse COX2-mediated compound oxidation by measuring oxygen consumption by polarographic assay. Format: ADME.

Data set [9] addresses T4, Cannabinoid receptor 1 (Rattus norvegicus, UniProt P20272). The data set can be described thus: Agonist activity at rat CB1 receptor expressed in HEK293 cells assessed as inhibition of forskolin-induced cAMP accumulation incubated for 30 mins. To be noted: read-out: EC50. It is filed as functional, cell-based. In a few lines: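 HEK293 cells stably expressing rCB1, harvested with nonenzymatic dissociation reagent, washed in HBSS, 1000–1500 cells/well. Test compound at various concentrations with forskolin (2 μM final) in stimulation buffer, 30 min at room temperature. cAMP read by TR-FRET (Eu-cAMP tracer plus ULight anti-cAMP, 60 min room temperature). Forskolin-stimulated cAMP set to 100%. EC50 from nonlinear regression; two independent experiments in triplicate.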

The target in data set [10] is Cannabinoid receptor 2 (Homo sapiens, UniProt P34972). The data set can be described thus: Displacement of [3H]CP-55,940 from human CB2 receptor expressed in HEK293 cell membranes in absence of FAAH inhibitor PMSF by radioligand binding assay. Background: Displacement assays read how much labelled ligand stays bound in the presence of the test substance.
Cannabinoid receptor 2 (Homo sapiens, UniProt P34972), sequence (P34972 whole entry): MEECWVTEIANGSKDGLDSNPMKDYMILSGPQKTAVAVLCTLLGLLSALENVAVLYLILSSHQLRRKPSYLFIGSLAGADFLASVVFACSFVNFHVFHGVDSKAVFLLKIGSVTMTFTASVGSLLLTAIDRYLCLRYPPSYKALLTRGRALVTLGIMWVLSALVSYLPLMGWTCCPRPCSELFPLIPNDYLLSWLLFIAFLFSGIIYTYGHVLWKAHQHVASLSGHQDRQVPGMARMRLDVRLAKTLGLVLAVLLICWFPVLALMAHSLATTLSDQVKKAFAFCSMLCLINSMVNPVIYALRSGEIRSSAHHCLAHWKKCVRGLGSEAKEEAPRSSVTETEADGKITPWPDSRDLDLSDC
For data set [11], the target named is T4, Cannabinoid receptor 1. The data set can be described thus: Displacement of [3H]CP-55,940 from CB1 receptor in rat brain membranes in absence of FAAH inhibitor PMSF by radioligand binding assay. It is filed as cell membranes, Membrane.
For data set [12], the target named is T1, FAAH (fatty-acid amide hydrolase 1). Nature of the data set: Stability assessed as rat FAAH-mediated compound hydrolysis by LC-MS/MS analysis. Format: ADME. The following applies: rat FAAH (fatty-acid amide hydrolase 1), read-out: Stability. In a few lines: as §2
Data set [13] has as its target T4, Cannabinoid receptor 1. Nature of the data set: Displacement of [3H]CP-55,940 from CB1 receptor in rat brain membranes in presence of FAAH inhibitor PMSF by radioligand binding assay. It is filed as cell membranes, Membrane.

T4 sequence (P20272 whole entry): as the sequence (P20272 whole entry) above
Cannabinoid receptor 2 (Mus musculus, UniProt P47936), sequence (P47936 whole entry): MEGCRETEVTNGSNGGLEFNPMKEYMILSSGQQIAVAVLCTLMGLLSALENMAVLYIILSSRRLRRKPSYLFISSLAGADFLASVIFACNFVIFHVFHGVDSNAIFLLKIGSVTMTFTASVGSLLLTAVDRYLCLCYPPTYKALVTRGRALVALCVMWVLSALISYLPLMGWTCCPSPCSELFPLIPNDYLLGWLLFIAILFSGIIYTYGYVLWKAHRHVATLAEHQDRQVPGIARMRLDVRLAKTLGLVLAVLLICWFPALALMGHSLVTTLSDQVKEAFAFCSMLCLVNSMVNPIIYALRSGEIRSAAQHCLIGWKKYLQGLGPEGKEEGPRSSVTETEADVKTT

As to `CCCCC/C=C\C/C=C\C/C=C\C/C=C\CCCC(=O)NCCO` [ANANDAMIDE], the result with Mus musculus [1] was inactive. The results for the half-life in [2] and in data set [6] were 12.1 min and 13.2 min, respectively. On Cannabinoid receptor 2 [3], this compound had a Ki of over 1000 nM. Besides, the result with Mus musculus [4] was Active. Further, the Emax in data set [5] came out at 61%.

For `CCCCC/C=C\C/C=C\C/C=C\[C@H](C)/C=C\CCCC(=O)N[C@H](C)CO`, the half-life in [7] and in [12] was 30 min throughout. Further, the Stability entry in data set [8] is on record as “Stable”. In addition, on Cannabinoid receptor 1 [9], the EC50 turned out to be 28.4 nM. The inhibition constant (Ki) on Cannabinoid receptor 2 [10] was determined as 12.8 nM; on Cannabinoid receptor 1 [11] it was 4.6 nM; on Cannabinoid receptor 2 [3], 19.8 nM; at Cannabinoid receptor 1 [13] it was 2.2 nM. The maximal effect (Emax) in data set [5] came out at 100%.
